The full list was thinned out, with hits kept by preference.
S1P4 antag: human S1P4 receptor antagonism; S1P4-expressing cells, antagonist mode, reporter read-out; inhibition, % at 4.98 µM; actives 0.26% (n = 220,000); in the data active = inhibition above about 29%;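 note: 0% = wells stimulated with agonist and 100% = vehicle wells without agonist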
Target sequence (O95977 whole entry, looked up): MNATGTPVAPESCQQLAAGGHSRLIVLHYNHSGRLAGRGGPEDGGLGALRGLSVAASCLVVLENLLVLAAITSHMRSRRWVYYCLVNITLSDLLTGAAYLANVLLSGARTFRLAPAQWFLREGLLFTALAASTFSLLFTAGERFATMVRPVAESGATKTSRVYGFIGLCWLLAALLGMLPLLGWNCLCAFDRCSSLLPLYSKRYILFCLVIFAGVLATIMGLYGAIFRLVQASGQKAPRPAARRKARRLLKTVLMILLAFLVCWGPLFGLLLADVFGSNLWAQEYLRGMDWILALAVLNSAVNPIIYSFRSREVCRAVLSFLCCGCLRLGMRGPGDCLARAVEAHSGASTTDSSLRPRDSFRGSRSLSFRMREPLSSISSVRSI
L major viab: Leishmania major promastigote growth inhibition; Leishmania major promastigotes, resazurin fluorescence viability; inhibition, % at 10 µM; actives 9% (n = 200,000); AID 1063; in the data active = inhibition above about 50%;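 note: promastigotes grown with compound for 44 hours at 28 °C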
S1P3 antagonist: S1P3 (human) receptor antagonism. Q99500. CHO S1P3 NFAT-BLA reporter, FRET fluorescence, antagonist mode. inhibition, % at 4.98 µM. actives 0.27% (n = 170,000);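 active = inhibition above the plate cutoff, the mean inhibition of test wells on that plate plus 3 SD, cut at about 28% in these data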;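 note: cells challenged with S1P at its EC80 of 0.8 µM; blue over green emission ratio from cleaved BLA substrate after 4 h stimulation; 0% = S1P-stimulated wells and 100% = unstimulated DMSO-only wells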
Mdm2 ligase inh: Mdm2 E3 ligase (human) inhibition; cell-based MDM2 ubiquitination luciferase reporter, 2 h; 0 = plate control, 100 = twice control, blank-subtracted; signal enhancement, % at 5 µM; actives 0.11% (n = 210,000); AID 1230;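 active = signal enhancement of 30% or more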;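 note: luminescence tracks abundance of the self-degrading MDM2-luciferase fusion protein; higher signal means inhibition of MDM2 E3 ligase activity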
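Test system: mammalian cells stably expressing self-ubiquitinating, self-degrading MDM2 E3–luciferase fusion; Amount: 2000 cells in each well; Medium: DMEM; Schedule: 4 h settle plus 2 h compound, 37 °C; Technique: SteadyLite luciferase luminescence after 15 min room-temperature reagent incubation; Benchmarks: plate control and blank wells.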
S1P4 agonist: agonists of human S1P4 receptor; O95977; S1P4-expressing cell line, agonist reporter assay; activation, % at 4.98 µM; actives 0.35% (n = 220,000); in the data active = activation above about 11%;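 note: 0% = DMSO vehicle and 100% = reference agonist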
An asterisk follows results filed as active; / = no result shown.

SMILES	S1P4 antag	L major viab	S1P3 antagonist	Mdm2 ligase inh	S1P4 agonist
COc1ccc(/C=C/C2=CCN(Cc3ccc(OC)cc3)CC2)cc1	-6	91*	-8	-5	0
CC(C(=O)Nc1ccccc1-c1ccccc1)N1CCN(C(=O)c2ccco2)CC1 (stereo unspecified)	/	/	6	/	/
O=C(C1CCC(Cn2c(=S)[nH]c3ccccc3c2=O)CC1)N1CCOCC1 (stereo unspecified)	-72	-1	10	-4	0
COc1ccc(/C=C/C(=O)c2ccc(O)cc2)cc1COc1ccc(F)cc1	-6	97*	/	-12	-3
O=S(=O)(c1ccccc1)c1nc(-c2ccco2)oc1Nc1ccccc1	-12	76*	-1	-8	0
Cc1cc(C)nc(NC(=NCCc2c[nH]c3ccccc23)NC(=O)Nc2ccc(Cl)cc2)n1	1	73*	-7	-11	1
O=C(CN1CCc2[nH]c3ccccc3c2C1)N1CCCCC1	-8	-9	/	-10	-1
COc1cc(CCCN2C(N)=NC[C@@H]2Cc2ccccc2)cc(OC)c1OC	/	/	/	-3	/
Cc1cc(S(=O)(=O)NCc2ccccc2)ccc1OCC(=O)Nc1cccc([N+](=O)[O-])c1	5	99*	-3	-2	-1
CC(=O)N/C(=C\c1cccc([N+](=O)[O-])c1)C(=O)NC1CCCCC1	-10	51*	-4	-9	0
CCc1ccc(N2C(=O)CC(NNc3nc4ccccc4s3)C2=O)cc1 (stereo unspecified)	6	-6	4	-15	-1
CCCC(C(=O)NCc1ccco1)N(C(=O)CNS(=O)(=O)c1ccc(Cl)cc1)C1CCCC1 (stereo unspecified)	3	67*	0	-13	-3
Cc1ccc(Sc2ncnc3onc(C)c23)cc1	3	56*	/	-6	0
O=C(/C=C/c1cccs1)c1cc(Br)ccc1OC(=O)N1CCOCC1	4	72*	-6	-3	0
Cc1ccc(NC(=S)N(CCN(C)C)C(C)c2ccco2)cc1C (stereo unspecified)	-4	46	-4	-7	1
COc1ccc(-c2nc(-c3ccc(O)cc3O)cs2)cc1OC	-5	27	11	-17	1
CCN(CC)S(=O)(=O)c1cccc(NC(=S)NC(=O)/C=C/c2ccc(S(=O)(=O)N3CCOCC3)cc2)c1	0	80*	11	19	0
Cc1ccc(Oc2nc(CN3CCOCC3)nc3sc4c(c23)CCC(C)C4)cc1C (stereo unspecified)	-16	97*	-22	-5	0
CCc1c(C)[nH]c2nc3ccccc3n2c1=O	-3	94*	/	1	1
Cn1c(=O)c2c(nc(NCc3cccnc3)n2Cc2cccc(C(F)(F)F)c2)n(C)c1=O	-11	95*	-16	10	0
COc1ccc(C(=O)Nc2ccccc2C(=O)O)cc1NC(=O)C(c1ccccc1)c1ccccc1	0	/	3	1	-1
COc1ccc(N(CC(=O)NCCSCc2ccco2)S(=O)(=O)c2ccccc2)cc1	-3	40	2	-14	1
Cc1cc(-c2ccc(/C=N/n3cnnc3)o2)ccc1Cl	7	65*	-4	15	2
O=C(NCc1cccs1)c1cccnc1Cl	-25	-5	-5	-6	1
COC(=O)c1cccnc1-n1c(=O)c2cccnc2n(Cc2cccc(C(F)(F)F)c2)c1=O	6	22	-9	1	0
SMILES	S1P4 antag	L major viab	S1P3 antagonist	Mdm2 ligase inh	S1P4 agonist
Cc1ccc(NC(=O)c2ccc(NCCCN3CCOCC3)c([N+](=O)[O-])c2)cc1Cl	-16	99*	7	/	-3
CCOc1ccc(-c2cc(C(=O)NCCCN3CCN(CC)CC3)c3ccccc3n2)cc1	-10	25	-7	-11	-1
CC(C)(C)OC(=O)COc1cc(OCC(=O)OC(C)(C)C)c2c(=O)cc(-c3ccccc3)oc2c1	3	50*	/	3	1
O=C(c1ccc(NS(=O)(=O)c2cccc3cccnc23)cc1)N1CCOCC1	-4	-4	3	/	0
O=C(Nc1ccc2c(c1)OCO2)N1CCN(c2ccccc2Cl)CC1	-7	80*	/	2	-1
CCC(C)(C)NC(=S)Nc1ccc(-c2nc3ccc(C)cc3s2)cc1	-8	75*	-11	-4	2
Cc1c(Cl)cccc1NC(=O)CCCn1cnc([N+](=O)[O-])n1	-26	50	-6	-10	1
O=C(CNc1ccc2ccccc2c1)N/N=C/c1ccc([N+](=O)[O-])o1	2	100*	4	-3	-1
